Experimental data taken from ChEMBL document CHEMBL1208782, “Synthesis and pharmacological validation of a novel series of non-steroidal FXR agonists” (Bioorg Med Chem Lett, 2010).
Calls of active or inactive are those of the source. No cut-off for these calls is given here.

Legend:
[1] = target: T1, Bile acid receptor (Homo sapiens) (UniProt Q96RI1); assay: Agonist activity at human full length FXR transfected in HEK293 cells coexpressing pTRexDest/pGL2promotor assessed as luciferase activity by direct reporter cellular assay relative to GW-4064; type: functional, cell-based
T1 sequence (whole entry): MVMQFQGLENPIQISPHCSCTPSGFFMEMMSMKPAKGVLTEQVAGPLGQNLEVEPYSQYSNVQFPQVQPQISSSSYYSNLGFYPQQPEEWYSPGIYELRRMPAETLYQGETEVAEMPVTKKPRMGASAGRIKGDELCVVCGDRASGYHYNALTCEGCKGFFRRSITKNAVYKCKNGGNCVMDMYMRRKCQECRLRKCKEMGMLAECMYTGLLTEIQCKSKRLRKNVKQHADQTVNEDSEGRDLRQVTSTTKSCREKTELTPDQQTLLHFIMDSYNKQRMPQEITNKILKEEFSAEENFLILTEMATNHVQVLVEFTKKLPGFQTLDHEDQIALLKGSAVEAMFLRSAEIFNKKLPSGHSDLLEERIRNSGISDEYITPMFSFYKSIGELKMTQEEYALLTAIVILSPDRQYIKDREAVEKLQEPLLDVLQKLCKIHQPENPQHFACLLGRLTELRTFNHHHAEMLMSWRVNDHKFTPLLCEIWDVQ

[2] = Drug level in db/db mouse liver at 25 mg/kg bid after 4 hrs by LC/MS-MS analysis; type: ADME, organism-based; set-up: dose 25 mg/kg; settings: read-out: Drug uptake
How it was run: (§1)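 db/db mice were dosed twice daily for 12 days. Plasma and liver concentrations were determined 4 h and 24 h after the last administration.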

[3] = Drug level in db/db mouse bile measured metabolites as glucuronide at 5 mg/kg, po after 240 mins; type: ADME, organism-based; set-up: dose 5 mg/kg, route oral; settings: in vivo, 4 h
[4] = Oral bioavailability in db/db mouse at 5 mg/kg, po; type: ADME, organism-based; settings: in vivo
How it was run: (§2)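 Derived from the single-dose mouse plasma time courses of parent compound, 5-240 min. Dosing was 5 mg/kg po or 1 mg/kg iv. Volume of distribution is in mL/kg, clearance in mL/h/kg, and oral bioavailability in %.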

[5] = Plasma concentration in db/db mouse at 25 mg/kg bid after 4 hrs by LC/MS-MS analysis; type: ADME, organism-based; set-up: dose 25 mg/kg; settings: read-out: Drug uptake; how it was run: as §1
[6] = Plasma concentration in db/db mouse at 1 mg/kg, iv after 10 mins; type: ADME, organism-based; set-up: dose 1 mg/kg, route intravenous; settings: read-out: Drug uptake
How it was run: (§3)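 Single dose to mice, 5 mg/kg po or 1 mg/kg iv. Plasma was sampled at 5, 10, 30, 90 and 240 min. Only parent compound was measured, in ng/mL.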

Estrogen receptor beta = Estrogen receptor beta (Homo sapiens, UniProt Q92731); assay: Agonist activity at ERbeta-LBD expressed in HEK293 cells assessed as Gal4-DBD interaction by cellular mammalian one hybrid assay; type: functional, cell-based
Chain of Estrogen receptor beta (Q92731 whole entry, the tested form may be a part): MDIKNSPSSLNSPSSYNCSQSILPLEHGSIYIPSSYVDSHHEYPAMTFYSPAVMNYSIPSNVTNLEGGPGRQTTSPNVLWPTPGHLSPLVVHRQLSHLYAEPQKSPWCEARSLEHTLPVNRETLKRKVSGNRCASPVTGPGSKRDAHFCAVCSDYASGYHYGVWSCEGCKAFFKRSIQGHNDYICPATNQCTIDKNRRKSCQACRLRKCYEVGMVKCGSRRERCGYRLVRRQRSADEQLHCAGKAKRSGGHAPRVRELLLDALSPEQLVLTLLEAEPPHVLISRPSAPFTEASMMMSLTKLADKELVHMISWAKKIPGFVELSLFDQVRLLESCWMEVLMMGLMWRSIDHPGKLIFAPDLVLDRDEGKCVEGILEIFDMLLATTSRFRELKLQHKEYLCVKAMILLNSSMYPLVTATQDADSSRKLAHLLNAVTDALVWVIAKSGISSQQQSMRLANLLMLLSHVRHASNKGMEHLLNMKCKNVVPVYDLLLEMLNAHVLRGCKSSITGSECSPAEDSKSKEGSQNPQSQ

[7] = Plasma concentration in db/db mouse at 5 mg/kg, po after 30 mins; type: ADME, organism-based; set-up: dose 5 mg/kg, route oral; settings: read-out: Drug uptake; how it was run: as §3
[8] = Plasma concentration in db/db mouse at 5 mg/kg, po after 90 mins; type: ADME, organism-based; set-up: dose 5 mg/kg, route oral; settings: read-out: Drug uptake; how it was run: as §3
[9] = Clearance in db/db mouse at 5 mg/kg, po; type: ADME, organism-based; set-up: dose 5 mg/kg, route oral; settings: in vivo
How it was run: (§4)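 Mice received a single dose of 5 mg/kg po or 1 mg/kg iv. Plasma was sampled at 5, 10, 30, 90 and 240 min and the parent compound alone was measured (ng/mL). Clearance (mL/h/kg), Vd (mL/kg) and oral bioavailability were derived from these plasma profiles.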

[10] = Plasma concentration in db/db mouse at 1 mg/kg, iv after 30 mins; type: ADME, organism-based; set-up: dose 1 mg/kg, route intravenous; settings: read-out: Drug uptake; how it was run: as §3
[11] = Drug level in db/db mouse bile measured metabolites as carboxylic acid at 1 mg/kg, iv after 240 mins; type: ADME, organism-based; set-up: dose 1 mg/kg, route intravenous; settings: in vivo, 4 h
Liver [12] = assay: Drug level in db/db mouse liver measured metabolites as glucuronide at 5 mg/kg, po after 240 mins; type: ADME, organism-based; set-up: dose 5 mg/kg, route oral; settings: in vivo, 4 h
How it was run: (§5)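 Mice got a single dose, 5 mg/kg po or 1 mg/kg iv. Liver and bile were sampled 240 min after dosing. Parent carboxylic acid, its acyl-glucuronide and its taurine amide were quantified separately, in ng/mL. Glucuronide identity was confirmed by glucuronidase digestion of bile or bile extracts, which regenerated the parent.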

[13] = Plasma concentration in db/db mouse at 25 mg/kg bid after 24 hrs by LC/MS-MS analysis; type: ADME, organism-based; set-up: dose 25 mg/kg; settings: read-out: Drug uptake; how it was run: as §1
[14] = Plasma concentration in db/db mouse at 5 mg/kg, po after 10 mins; type: ADME, organism-based; set-up: dose 5 mg/kg, route oral; settings: read-out: Drug uptake; how it was run: as §3
Mus musculus [15] = assay: Reduction in total plasma cholesterol level in db/db mouse at 1-25 mg/kg bid after 12 days; type: functional, organism-based
How it was run: (§6)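 C57BL/KSK-mLep^db/mLep^db mice were dosed orally at 1, 5 and 25 mg/kg b.i.d. for 12 days. Total plasma triglycerides and total plasma cholesterol were measured, with cholesterol reported as mg/dl. Significance was given at p<0.05, <0.01 and <0.001 levels.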

[16] = Plasma concentration in db/db mouse at 5 mg/kg, po after 5 mins; type: ADME, organism-based; set-up: dose 5 mg/kg, route oral; settings: read-out: Drug uptake; how it was run: as §3
Liver [17] = assay: Drug level in db/db mouse liver measured metabolites as carboxylic acid at 5 mg/kg, po after 240 mins; type: ADME, organism-based; set-up: dose 5 mg/kg, route oral; settings: in vivo, 4 h; how it was run: as §5
[18] = Drug level in db/db mouse bile measured metabolites as taurine amide at 5 mg/kg, po after 240 mins; type: ADME, organism-based; set-up: dose 5 mg/kg, route oral; settings: in vivo, 4 h; how it was run: as §5
Mus musculus [19] = assay: Volume of distribution in db/db mouse at 1 mg/kg, iv; type: ADME, organism-based; set-up: dose 1 mg/kg, route intravenous; settings: in vivo; how it was run: as §2
Mus musculus [20] = assay: Reduction in total plasma cholesterol level in db/db mouse at 1 mg/kg bid after 12 days; type: functional; how it was run: as §6
Mus musculus [21] = assay: Volume of distribution in db/db mouse at 5 mg/kg, po; type: ADME, organism-based; set-up: dose 5 mg/kg, route oral; settings: in vivo; how it was run: as §2
[22] = target: Peroxisome proliferator-activated receptor gamma (Homo sapiens, UniProt P37231); assay: Agonist activity at PPARgamma-LBD expressed in HEK293 cells assessed as Gal4-DBD interaction by cellular mammalian one hybrid assay; type: functional, cell-based
Chain of Peroxisome proliferator-activated receptor gamma (P37231 whole entry, the tested form may be a part): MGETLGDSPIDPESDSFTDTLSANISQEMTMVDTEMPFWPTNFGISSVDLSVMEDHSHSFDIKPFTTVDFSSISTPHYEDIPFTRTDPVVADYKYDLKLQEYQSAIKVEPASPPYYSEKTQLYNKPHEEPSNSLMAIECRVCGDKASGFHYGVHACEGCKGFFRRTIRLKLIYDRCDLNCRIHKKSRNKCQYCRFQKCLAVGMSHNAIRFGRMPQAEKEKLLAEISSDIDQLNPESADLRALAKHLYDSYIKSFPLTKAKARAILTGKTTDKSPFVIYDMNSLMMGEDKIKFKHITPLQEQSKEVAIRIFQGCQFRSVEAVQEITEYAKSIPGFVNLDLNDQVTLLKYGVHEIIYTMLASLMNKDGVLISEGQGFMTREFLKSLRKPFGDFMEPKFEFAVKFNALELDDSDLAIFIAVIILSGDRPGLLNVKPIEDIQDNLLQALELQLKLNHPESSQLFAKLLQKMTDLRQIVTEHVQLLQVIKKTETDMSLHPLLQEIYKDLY

[23] = Plasma concentration in db/db mouse at 1 mg/kg, iv after 90 mins; type: ADME, organism-based; set-up: dose 1 mg/kg, route intravenous; settings: read-out: Drug uptake; how it was run: as §3
[24] = target: Peroxisome proliferator-activated receptor alpha (Homo sapiens, UniProt Q07869); assay: Agonist activity at PPARalpha-LBD expressed in HEK293 cells assessed as Gal4-DBD interaction by cellular mammalian one hybrid assay; type: functional, cell-based
Chain of Peroxisome proliferator-activated receptor alpha (Q07869 whole entry, the tested form may be a part): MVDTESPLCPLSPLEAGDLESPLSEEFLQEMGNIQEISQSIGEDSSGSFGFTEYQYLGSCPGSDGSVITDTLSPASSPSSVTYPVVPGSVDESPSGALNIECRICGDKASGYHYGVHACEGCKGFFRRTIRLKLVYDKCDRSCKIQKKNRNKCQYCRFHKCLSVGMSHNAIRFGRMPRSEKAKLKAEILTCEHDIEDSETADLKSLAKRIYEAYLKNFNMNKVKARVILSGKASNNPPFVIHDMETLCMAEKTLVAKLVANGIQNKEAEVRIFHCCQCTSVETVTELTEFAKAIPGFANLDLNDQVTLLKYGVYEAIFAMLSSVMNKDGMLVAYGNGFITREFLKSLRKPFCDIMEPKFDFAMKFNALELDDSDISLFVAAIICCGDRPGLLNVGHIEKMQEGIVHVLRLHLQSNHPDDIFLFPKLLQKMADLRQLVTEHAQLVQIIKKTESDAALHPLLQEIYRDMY

[25] = Drug level in db/db mouse bile measured metabolites as carboxylic acid at 5 mg/kg, po after 240 mins; type: ADME, organism-based; set-up: dose 5 mg/kg, route oral; settings: in vivo, 4 h
Estrogen receptor = Estrogen receptor (Homo sapiens, UniProt P03372); assay: Agonist activity at ERalpha-LBD expressed in HEK293 cells assessed as Gal4-DBD interaction by cellular mammalian one hybrid assay; type: functional, cell-based
Chain of Estrogen receptor (P03372 whole entry, the tested form may be a part): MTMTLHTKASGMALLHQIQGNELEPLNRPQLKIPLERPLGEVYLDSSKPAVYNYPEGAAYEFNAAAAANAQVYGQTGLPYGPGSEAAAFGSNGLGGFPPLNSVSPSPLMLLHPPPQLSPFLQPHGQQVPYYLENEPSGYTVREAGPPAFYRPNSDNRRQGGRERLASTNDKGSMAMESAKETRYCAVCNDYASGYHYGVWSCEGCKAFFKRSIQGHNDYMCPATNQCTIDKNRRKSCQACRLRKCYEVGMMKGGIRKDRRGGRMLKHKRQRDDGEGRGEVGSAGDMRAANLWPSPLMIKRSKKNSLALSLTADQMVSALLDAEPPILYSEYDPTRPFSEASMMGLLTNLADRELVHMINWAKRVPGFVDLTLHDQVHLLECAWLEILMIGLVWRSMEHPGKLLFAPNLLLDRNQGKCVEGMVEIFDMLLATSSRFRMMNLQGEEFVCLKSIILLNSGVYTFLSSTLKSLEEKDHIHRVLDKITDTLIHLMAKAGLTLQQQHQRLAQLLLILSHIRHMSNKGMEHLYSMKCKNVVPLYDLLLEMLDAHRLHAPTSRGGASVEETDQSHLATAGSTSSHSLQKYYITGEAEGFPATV

[26] = Plasma concentration in db/db mouse at 5 mg/kg, po after 240 mins; type: ADME, organism-based; set-up: dose 5 mg/kg, route oral; settings: read-out: Drug uptake; how it was run: as §3
[27] = Drug level in db/db mouse bile measured metabolites as glucuronide at 1 mg/kg, iv after 240 mins; type: ADME, organism-based; set-up: dose 1 mg/kg, route intravenous; settings: in vivo, 4 h
[28] = Plasma concentration in db/db mouse at 1 mg/kg, iv after 5 mins; type: ADME, organism-based; set-up: dose 1 mg/kg, route intravenous; settings: read-out: Drug uptake; how it was run: as §3
[29] = Drug level in db/db mouse bile measured metabolites as taurine amide at 1 mg/kg, iv after 240 mins; type: ADME, organism-based; set-up: dose 1 mg/kg, route intravenous; settings: in vivo, 4 h; how it was run: as §5
Liver [30] = assay: Drug level in db/db mouse liver measured metabolites as carboxylic acid at 1 mg/kg, iv after 240 mins; type: ADME, organism-based; set-up: dose 1 mg/kg, route intravenous; settings: in vivo, 4 h; how it was run: as §5
[31] = Clearance in db/db mouse at 1 mg/kg, iv; type: ADME, organism-based; set-up: dose 1 mg/kg, route intravenous; settings: in vivo; how it was run: as §4
Mus musculus [32] = assay: Reduction in total plasma triglyceride level in db/db mouse at 1-25 mg/kg bid after 12 days; type: functional, organism-based; how it was run: as §6

SMILES | Efficacy [1] | concentration at 4 h [2] | Drug uptake [3] | bioavailability [4] | concentration at 4 h [5] | concentration at 10 min [6] | EC50 (Estrogen receptor beta) | concentration at 0.5 h [7] | concentration at 1.5 h [8] | CL/F [9] | concentration at 0.5 h [10] | Drug uptake [11] | Drug uptake (Liver [12]) | concentration at 24 h [13] | concentration at 10 min [14] | Activity (Mus musculus [15]) | concentration at 5 min [16] | Drug uptake (Liver [17]) | Drug uptake [18] | Vd (Mus musculus [19]) | other results
CN(Cc1cccc(C(=O)O)c1)c1ccc(OCc2c(-c3c(Cl)cccc3Cl)noc2C2CC2)nc1C(F)(F)F | 43% | – | – | – | – | – | – | – | – | – | – | – | – | – | – | – | – | – | – | – | –
CN(Cc1ccc(C(=O)O)cc1)c1ccc(OCc2c(-c3c(Cl)cccc3Cl)noc2C2CC2)nc1C(F)(F)F | 60% | 14800 nM | 2807 ng/mL | 16.1% | 344 nM | 437 ng/mL | > 10 µM | 531 ng/mL | 370 ng/mL | 67.9 mL/min/kg | 325 ng/mL | 173 ng/mL | 172 ng/mL | 11 nM | 283 ng/mL | Active | 427 ng/mL | 257 ng/mL | 47638 ng/mL | 1.24 L/kg | Activity (Mus musculus [20]): 97.2 mg/dL; Vd (Mus musculus [21]): 5.2 L/kg; EC50 [22]: > 10 µM; concentration at 1.5 h [23]: 398 ng/mL; EC50 [24]: > 10 µM; Drug uptake [25]: 1446 ng/mL; EC50 (Estrogen receptor): > 10 µM; concentration at 4 h [26]: 52 ng/mL; Drug uptake [27]: 150 ng/mL; concentration at 5 min [28]: 745 ng/mL; Drug uptake [29]: 10013 ng/mL; Drug uptake (Liver [30]): 23 ng/mL; clearance [31]: 11.9 mL/min/kg; Activity (Mus musculus [32]): Active
CC(C)c1onc(-c2c(Cl)cccc2Cl)c1COc1ccc(N(C)Cc2ccc(C(=O)O)cc2)c(C(F)(F)F)n1 | 57% | 10400 nM | 18928 ng/mL | 16.2% | 512 nM | 1600 ng/mL | > 10 µM | 420 ng/mL | 267 ng/mL | 104 mL/min/kg | 361 ng/mL | 472 ng/mL | 2872 ng/mL | 3 nM | 92 ng/mL | Active | 57 ng/mL | 1512 ng/mL | 22443 ng/mL | 0.931 L/kg | Vd (Mus musculus [21]): 5.26 L/kg; EC50 [22]: > 10 µM; concentration at 1.5 h [23]: 122 ng/mL; EC50 [24]: > 10 µM; Drug uptake [25]: 1697 ng/mL; EC50 (Estrogen receptor): > 10 µM; concentration at 4 h [26]: 14 ng/mL; Drug uptake [27]: 4261 ng/mL; concentration at 5 min [28]: 1620 ng/mL; Drug uptake [29]: 11927 ng/mL; Drug uptake (Liver [30]): 262 ng/mL; clearance [31]: 16.8 mL/min/kg; Activity (Mus musculus [32]): Active
